Experimental data collected from several papers.
Each line is one published result; the experiments were not run side by side.
Observed: cell growth or viability

| SMILES | cell line | assay | conditions | endpoint | result |
| --- | --- | --- | --- | --- | --- |
| C=CC(=O)c1cccnc1Nc1cc(C(F)(F)F)ccc1OC | BXPC-3 | SRB | 48 h | GI50 | 6.19 µM |
| Cc1nc(Nc2ccc3c(c2)/C(=C/c2ccccc2)C(=O)N3Cc2ccccc2)c2ccccc2n1 | B16 | MTT | – | IC50 | 15.1 µM |
| Nc1ccc(/C=C/C(=O)NCc2cc3cc(-c4ccc(C(=O)N5CCC(F)(F)CC5)cc4)cc(-c4ccc(F)cc4)c3o2)cn1 | BXPC-3 | CCK-8 | 72 h | IC50 | > 20 µM |
| Cc1nc(Nc2ccc3c(c2)/C(=C/c2ccccc2Cl)C(=O)N3)c2ccccc2n1 | B16 | MTT | – | IC50 | 3.34 µM |
| COc1cc2c3c(n(CCCNCCO)c(=O)c2cc1OC)-c1nc2c(cc1C3=O)OCO2 | RD-ES | MTS | 72 h | IC50 | 0.022 µM |
| Cc1sc2c(c1C)C(c1ccc(Cl)cc1)=N[C@@H](CC(=O)NCCCCCCCCNC(=O)COc1cccc3c1C(=O)N(C1CCC(=O)NC1=O)C3=O)c1nnc(C)n1-2 (stereo partly shown) | BXPC-3 | ATP luminescence | – | IC50 | 0.27 µM |
| Cc1nc(Nc2ccc3c(c2)C(C)(C)C(=O)N3C)c2ccccc2n1 | B16 | MTT | – | IC50 | 14 µM |
| C=CC(=O)c1cccnc1Nc1cc(C(F)(F)F)ccc1OCc1ccccc1 | BXPC-3 | SRB | 48 h | GI50 | 11.6 µM |
| Nc1ccc(/C=C/C(=O)N2CCc3c(oc4c(-c5ccc(F)cc5)cc(-c5ccc(C(=O)N6CCC(F)(F)CC6)nn5)cc34)C2)cn1 | BXPC-3 | CCK-8 | 72 h | IC50 | > 20 µM |
| COc1cc2c3c(n(CCCN4CCOCC4)c(=O)c2cc1OC)-c1nc2c(cc1C3=O)OCO2 | RD-ES | MTS | 72 h | IC50 | 0.608 µM |
| O=C(O)c1ccccc1Nc1cccc(C(F)(F)F)c1 | BXPC-3 | SRB | 48 h | GI50 | > 30 µM |
| C=CC(=O)NC1CCN(c2ncc3ncnc(Nc4ccc(Oc5ccc6c(c5)ncn6C)c(C)c4)c3n2)CC1 | NCI-H2172 | – | – | EC50 | 6.65 µM |
| Cc1nc(Nc2ccc3c(c2)C(C)(C)C(=O)N3)c2ccccc2n1 | B16 | MTT | – | IC50 | 14.8 µM |
